This is an account of results in ChEMBL document CHEMBL1133541, “Conformationally constrained butyrophenones with affinity for dopamine (D(1), D(2), D(4)) and serotonin (5-HT(2A), 5-HT(2B), 5-HT(2C)) receptors: synthesis of aminomethylbenzo[b]furanones and their evaluation as antipsychotics” (J Med Chem, 2000).

For test [1], the target named is T1, 5-hydroxytryptamine receptor 2C (Homo sapiens) (UniProt P28335).
T1 sequence (whole entry): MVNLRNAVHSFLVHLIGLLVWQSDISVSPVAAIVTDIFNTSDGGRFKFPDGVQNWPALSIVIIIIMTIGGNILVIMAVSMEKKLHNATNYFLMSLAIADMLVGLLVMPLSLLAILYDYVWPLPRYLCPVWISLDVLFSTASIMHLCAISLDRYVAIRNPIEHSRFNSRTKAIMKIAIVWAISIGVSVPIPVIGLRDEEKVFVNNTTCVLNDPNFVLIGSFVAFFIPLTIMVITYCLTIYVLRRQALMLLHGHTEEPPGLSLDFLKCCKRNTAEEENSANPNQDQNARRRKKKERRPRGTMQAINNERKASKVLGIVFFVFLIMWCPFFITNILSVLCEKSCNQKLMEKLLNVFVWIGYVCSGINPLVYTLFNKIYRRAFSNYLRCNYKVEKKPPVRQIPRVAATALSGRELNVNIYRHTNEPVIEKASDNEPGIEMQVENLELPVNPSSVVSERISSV
The conditions noted are these: Bos taurus; 10e-6 M.

Test [2] has as its target T2, 5-hydroxytryptamine receptor 2A (Rattus norvegicus, UniProt P14842). As to the kind of experiment: In vitro affinity against serotonin 5-hydroxytryptamine 2A receptor.
In test [3] the target is T3, 5-hydroxytryptamine receptor 2B (Rattus norvegicus, UniProt P30994). In words: Compound was evaluated for antagonism against serotonin (5-hydroxytryptamine 2B receptor ) receptor. Type of test: functional. As to conditions: read-out: pA2 (converted). The procedure, abridged: (§1)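 Rat stomach fundus strips in modified Krebs solution, 37 °C, carbogen-aerated organ baths; serotonin cumulative concentration-response curves (0.01 nM-10 µM), runs alternating with and without antagonist, 60 min rest between. Antagonism expressed as pA2 (-log antagonist concentration maintaining response when agonist doubled); 3-4 replicate experiments.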

In test [4] the test system is Mus musculus. In words: Effective dose administered in catalepsy test in mice (in vivo). The format is functional. Put shortly: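 Mice (n = 6-12) tested 30 min after dosing: forepaws on one horizontal wire, hindpaws on another 6 cm away and 2 cm lower. Posture held over 30 s counted as catalepsy; ED50 by Litchfield-Wilcoxon method.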
Test [5] deals with T3, 5-hydroxytryptamine receptor 2B. As to the kind of experiment: Compound was evaluated for antagonism against serotonin (5-hydroxytryptamine 2B) receptor. As to conditions: read-out: pA2 (converted). Type of test: functional. Put shortly: as §1
Test [6] has as its target D(1A) dopamine receptor (Rattus norvegicus, UniProt P18901). In words: In vitro affinity against Dopamine receptor D1.
For test [7], the system named is Mus musculus. As to the kind of experiment: Antipsychotic activity was determined in mice or rat within 20-30 min of administration.
For test [8], the target named is T2, 5-hydroxytryptamine receptor 2A. In words: In vitro affinity against serotonin ( 5-hydroxytryptamine 2A receptor ) receptor. The procedure, abridged: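 Rat frontal cortex membranes (male Sprague-Dawley), preincubated 37 °C 15 min to remove endogenous 5-HT, in Tris-HCl pH 8.07 with 4 mM CaCl2 and 0.1% ascorbic acid. [3H]ketanserin competition in triplicate, 1 µM methysergide masking as required, 30 min at 37 °C; filtration on PEI-soaked GF/C, scintillation counting; two replicate experiments.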

The test system of test [9] is Mus musculus. As to the kind of experiment: Effective dose administered in apomorphine induced climbing test in mice (in vivo); Value ranges from 0.8-1.44. Type of test: functional.
The nature of test [10]: In vitro affinity against Dopamine receptor D4. Also noted: species or system Bos taurus.
Test [11] has as its target T1, 5-hydroxytryptamine receptor 2C (Homo sapiens). As to conditions: Bos taurus; 10e-6 M. This is another data set of the same source.
Test [12] concerns Mus musculus. As to the kind of experiment: Effective dose administered in apomorphine induced climbing test in mice (in vivo). The format is functional.

Bounds are passed on as bounds.

For orientation: Inhibition means the drop in the measured response relative to a control, in per cent. By Ki is commonly meant a dissociation constant, usually derived from enzyme kinetics or from competition with a known ligand. Lower therefore signals a stronger hold on the target. For orientation: ED50 means the midpoint of the dose-response relation. A lower ED50 goes with an effect at a small dose.

T2 sequence (P14842 whole entry): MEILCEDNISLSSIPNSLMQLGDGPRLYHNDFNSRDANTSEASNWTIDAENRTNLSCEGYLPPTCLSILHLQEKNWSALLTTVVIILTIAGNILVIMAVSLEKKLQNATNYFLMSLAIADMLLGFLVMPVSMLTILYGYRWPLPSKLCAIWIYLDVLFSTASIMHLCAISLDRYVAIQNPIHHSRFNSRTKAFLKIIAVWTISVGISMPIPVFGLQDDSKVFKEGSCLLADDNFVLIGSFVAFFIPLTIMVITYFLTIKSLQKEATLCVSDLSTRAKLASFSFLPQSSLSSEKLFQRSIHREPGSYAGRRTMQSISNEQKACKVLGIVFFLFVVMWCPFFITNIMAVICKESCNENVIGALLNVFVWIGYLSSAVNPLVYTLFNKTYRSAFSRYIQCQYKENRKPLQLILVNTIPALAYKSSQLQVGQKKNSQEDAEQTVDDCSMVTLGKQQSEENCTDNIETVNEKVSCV
T3 sequence (P30994 whole entry): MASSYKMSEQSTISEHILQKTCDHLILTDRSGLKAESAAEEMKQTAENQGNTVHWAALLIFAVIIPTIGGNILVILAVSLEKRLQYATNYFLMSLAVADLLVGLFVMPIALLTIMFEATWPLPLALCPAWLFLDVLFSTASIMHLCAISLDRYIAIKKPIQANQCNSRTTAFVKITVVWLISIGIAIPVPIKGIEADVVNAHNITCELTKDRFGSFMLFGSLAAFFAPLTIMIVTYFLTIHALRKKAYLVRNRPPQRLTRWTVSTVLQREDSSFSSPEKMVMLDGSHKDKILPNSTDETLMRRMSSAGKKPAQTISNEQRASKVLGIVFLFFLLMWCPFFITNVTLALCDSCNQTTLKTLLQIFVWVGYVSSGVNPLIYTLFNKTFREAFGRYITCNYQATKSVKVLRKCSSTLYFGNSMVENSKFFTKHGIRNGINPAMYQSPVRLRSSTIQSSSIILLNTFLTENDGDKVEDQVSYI
D(1A) dopamine receptor, sequence (P18901 whole entry): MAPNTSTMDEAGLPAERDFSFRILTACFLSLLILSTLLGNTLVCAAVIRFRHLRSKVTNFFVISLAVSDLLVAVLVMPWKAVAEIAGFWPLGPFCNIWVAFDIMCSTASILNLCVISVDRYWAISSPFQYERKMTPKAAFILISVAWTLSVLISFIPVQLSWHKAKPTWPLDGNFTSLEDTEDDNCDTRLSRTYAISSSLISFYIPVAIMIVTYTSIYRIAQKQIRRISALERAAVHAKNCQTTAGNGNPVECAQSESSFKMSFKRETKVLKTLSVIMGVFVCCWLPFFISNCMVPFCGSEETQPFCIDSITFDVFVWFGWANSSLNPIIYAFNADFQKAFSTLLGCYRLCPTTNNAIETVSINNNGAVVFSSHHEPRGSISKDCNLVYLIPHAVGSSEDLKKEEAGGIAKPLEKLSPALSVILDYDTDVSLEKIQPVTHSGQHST

In the case of `O=C(CCCCN1CCN(CC2CC(=O)c3ccoc3C2)CC1)c1ccc(F)cc1` (stereo not given), the Inhibition in test [1] stood at 44.3%. In [2], this molecule had a Ki of 1260 nM. Moreover, in test [3], the Kb was 589 nM.

With `COc1ccccc1N1CCN(CC2CC(=O)c3ccoc3C2)CC1` (stereo not given), in test [2], the Ki was 2290 nM. In addition, in [3], the Kb was 646 nM.

In test [2], `O=C1CC(CN2CCN(c3ccccn3)CC2)Cc2occc21` (stereo not given) had a Ki of 8320 nM. Moreover, the Kb in test [3] is 3470 nM.

On to `O=C1CC(CN2CCC(C(=O)c3ccc(F)cc3)CC2)Cc2occc21` (stereo not given), for which the values for the ED50 in test [4], in [7] and in test [9] were 3.44 mg/kg, 1.21 mg/kg and 0.95 mg/kg, respectively. Besides, the Kb in test [5] is 195 nM. Besides, the inhibition constant Ki in test [6] was 195 nM; in test [8] it was 51.3 nM. Moreover, the “Log Ki” value in test [10] is listed as -7.04.

For the molecule `O=C1CC(CN2CCN(c3ccccc3)CC2)Cc2occc21` (stereo not given), in test [3], the Kb was greater than 100000 nM. Further, the inhibition constant (Ki) in [8] was 21.9 nM.

In turn, `O=C(CCCN1CCN(CC2CC(=O)c3ccoc3C2)CC1)c1ccc(F)cc1` (stereo not given) showed an inhibition constant Ki in test [2] of 955 nM. Moreover, the Inhibition in [11] came to 3.7%. Further, the Kb in [3] was 437 nM.

Regarding `O=C1CC(CN2CCC(c3noc4cc(F)ccc34)CC2)Cc2occc21` (stereo not given), the ED50 in test [4] stood at 3.84 mg/kg; in [12], 0.34 mg/kg; in [7] it was 0.48 mg/kg. In addition, the values for the inhibition constant (Ki) in test [6] and in [2] were 28.8 nM and 10.7 nM, respectively. For the same molecule, the Kb in [3] was 245 nM. Also, the “Log Ki” value in test [10] was -7.68.

For the molecule `CN1CCN(C2=Nc3cc(Cl)ccc3Nc3ccccc32)CC1` [CLOZAPINE], in test [10], the “Log Ki” value is -7.42.

In the case of `O=C(CCCN1CCC(O)(c2ccc(Cl)cc2)CC1)c1ccc(F)cc1` [HALOPERIDOL], the “Log Ki” value in test [10] is reported as -8.2.

As for `O=C1CC(CN2CCN(c3ncccn3)CC2)Cc2occc21` (stereo not given), the inhibition constant Ki in test [2] was greater than 100000 nM. The Kb in [3] is 1820 nM.
